The target of assay [1] is Translocon-associated protein subunit delta (Homo sapiens) (UniProt P51571). In words: Binding affinity to SSR4 in human NCI-H23 cells at 1 uM by mass spectrometry based pull down assay. The format is cell-based.
Assay [2] concerns the target Acyl-coenzyme A thioesterase 13 (Homo sapiens) (UniProt Q9NPJ3). Description: Binding affinity to ACOT13 in human NCI-H23 cells at 1 uM by mass spectrometry based pull down assay. The format is cell-based. The essentials: (§1)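 NCI-H23 or NCI-H358 cells were grown and lysed. Lysates were incubated overnight at 4 °C with 1 μM biotinylated covalent probe or DMSO, then pulled down on streptavidin beads. Proteins were run on polyacrylamide gels and stained with Coomassie. Bands were excised, digested and identified by mass spectrometry.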

In assay [3] the target is T1, Mitogen-activated protein kinase kinase kinase 7 (Homo sapiens) (UniProt O43318).
T1 sequence (whole entry): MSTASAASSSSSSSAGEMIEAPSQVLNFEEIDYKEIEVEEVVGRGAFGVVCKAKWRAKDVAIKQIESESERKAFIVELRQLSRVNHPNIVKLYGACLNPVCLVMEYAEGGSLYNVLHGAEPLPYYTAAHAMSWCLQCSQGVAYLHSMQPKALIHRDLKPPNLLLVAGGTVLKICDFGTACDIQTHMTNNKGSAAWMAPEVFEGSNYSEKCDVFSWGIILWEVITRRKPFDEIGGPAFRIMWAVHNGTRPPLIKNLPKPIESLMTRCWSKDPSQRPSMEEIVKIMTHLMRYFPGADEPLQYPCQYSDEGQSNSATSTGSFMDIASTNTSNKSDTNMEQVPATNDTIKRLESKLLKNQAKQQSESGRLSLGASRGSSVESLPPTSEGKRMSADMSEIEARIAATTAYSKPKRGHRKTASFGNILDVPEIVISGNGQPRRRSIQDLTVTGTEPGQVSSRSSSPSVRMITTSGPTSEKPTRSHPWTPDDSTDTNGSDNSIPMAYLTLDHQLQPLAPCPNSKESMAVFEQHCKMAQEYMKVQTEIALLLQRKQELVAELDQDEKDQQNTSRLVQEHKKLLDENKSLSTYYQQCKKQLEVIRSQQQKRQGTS
In words: Binding affinity to MAP3K7 in human NCI-H23 cells at 1 uM by mass spectrometry based pull down assay. The format is cell-based.

For assay [4], the target named is COP9 signalosome complex subunit 8 (Homo sapiens) (UniProt Q99627). Description: Binding affinity to COPS8 in human NCI-H23 cells at 1 uM by mass spectrometry based pull down assay. Type of assay: cell-based.
Assay [5] deals with Small ribosomal subunit protein uS7m (Homo sapiens) (UniProt Q9Y2R9). In words: Binding affinity to MRPS7 in human NCI-H23 cells at 1 uM by mass spectrometry based pull down assay. Type of assay: cell-based.
Assay [6] concerns the target T2, 80S Ribosome (Homo sapiens) (UniProt P08865+P42677+P62753+P15880+P23396+P61247+P62701+P22090+P46782+P62081+P62241+P46781+P46783+P62280+P25398+P62277+P62263+P62841+P62244+P62249+P08708+P62269+P39019+P60866+P63220+P62266+P62847+P62851+P62854+P62979+P62857+P62273+P62861+P39023+P36578+P46777+Q02878+P18124+P62424+P62917+P32969+P27635+P62906+P62913+P30050+P26373+P40429+P50914+P61313+P18621+Q07020+Q02543+P84098+P46778+P35268+P62829+P62750+P83731+P61254+P61353+P46776+P46779+P47914+P62888+P62899+P62910+P49207+P42766+P18077+Q9Y3U8+P83881+P61927+P61513+P63173+P62891+P62945+P05388+P05386). In words: Binding affinity to RPS17 in human NCI-H23 cells at 1 uM by mass spectrometry based pull down assay. Type of assay: cell-based.

Assay [7] deals with Cyclin-G-associated kinase (Homo sapiens) (UniProt O14976). In words: Binding affinity to GAK in human NCI-H23 cells at 1 uM by mass spectrometry based pull down assay. The format is cell-based.
Assay [8] has as its target T-complex protein 1 subunit epsilon (Homo sapiens) (UniProt P48643). Description: Binding affinity to CCT5 in human NCI-H358 cells at 1 uM by mass spectrometry based pull down assay. Type of assay: cell-based.
In assay [9] the target is T2, 80S Ribosome (Homo sapiens). In words: Binding affinity to RPS5 in human NCI-H358 cells at 1 uM by mass spectrometry based pull down assay. The format is cell-based.
In assay [10] the target is Ras GTPase-activating-like protein IQGAP1 (Homo sapiens) (UniProt P46940). In words: Binding affinity to IQGAP1 in human NCI-H358 cells at 1 uM by mass spectrometry based pull down assay. Type of assay: cell-based.
Assay [11] addresses Pyrroline-5-carboxylate reductase 2 (Homo sapiens) (UniProt Q96C36). Description: Binding affinity to PYCR2 in human NCI-H358 cells at 1 uM by mass spectrometry based pull down assay. The format is cell-based.
Assay [12] has as its target Transmembrane emp24 domain-containing protein 10 (Homo sapiens) (UniProt P49755). In words: Binding affinity to TMED10 in human NCI-H358 cells at 1 uM by mass spectrometry based pull down assay. Type of assay: cell-based.
The next assay has as its system NCI-H358. Description: Binding affinity to PTGES3L-AARSD1 in human NCI-H358 cells at 1 uM by mass spectrometry based pull down assay. Type of assay: cell-based.
The target of assay [13] is AH receptor-interacting protein (Homo sapiens) (UniProt O00170). In words: Binding affinity to AIP in human NCI-H358 cells at 1 uM by mass spectrometry based pull down assay. Type of assay: cell-based. The essentials:
as §1

The target of assay [14] is T3, Dual specificity mitogen-activated protein kinase kinase 3 (Homo sapiens) (UniProt P46734).
T3 sequence (whole entry): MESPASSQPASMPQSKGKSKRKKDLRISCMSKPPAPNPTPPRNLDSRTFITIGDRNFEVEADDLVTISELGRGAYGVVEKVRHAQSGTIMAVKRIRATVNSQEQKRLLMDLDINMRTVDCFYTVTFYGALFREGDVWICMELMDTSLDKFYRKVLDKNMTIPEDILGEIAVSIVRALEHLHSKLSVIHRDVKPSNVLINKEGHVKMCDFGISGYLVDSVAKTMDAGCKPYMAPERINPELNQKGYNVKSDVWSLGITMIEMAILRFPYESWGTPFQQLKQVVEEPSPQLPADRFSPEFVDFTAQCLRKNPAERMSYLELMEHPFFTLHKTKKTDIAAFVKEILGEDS
Description: Binding affinity to MAP2K3 in human NCI-H358 cells at 1 uM by mass spectrometry based pull down assay. The format is cell-based.

The target of assay [15] is Serine/threonine-protein kinase RIO3 (Homo sapiens) (UniProt O14730). Description: Inhibition of full length human RIOK3 (1 to 519 residues) expressed in bacterial expression system assessed as enzyme activity at 1 uM by KINOMEScan assay relative to control. Also noted: scale not given: the % may be the effect or the level left. In outline:
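In vitro ATP-site competition binding assay (KinomeScan) across a panel of 456 kinases. Compound was tested at 1 and 10 μM. The read-out is the binding inhibition score relative to control.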

In a further assay the test system is BaF3. Description: Antiproliferative activity against mouse BA/F3 cells harboring KRAS G12D mutant after 72 hrs by CellTiter-Glo assay. The format is functional, cell-based. To be noted: BaF3, 72 h.

In ChEMBL document CHEMBL4118021, “Studies of TAK1-centered polypharmacology with novel covalent TAK1 inhibitors” (Bioorg Med Chem, 2017) one finds Activity and IC50 data, which are given here for two compounds.

Activity calls are given as the source filed them. The calls are words filed in the database; no cut-off is given here.

T-complex protein 1 subunit epsilon (Homo sapiens), sequence (P48643 whole entry, one chain of several): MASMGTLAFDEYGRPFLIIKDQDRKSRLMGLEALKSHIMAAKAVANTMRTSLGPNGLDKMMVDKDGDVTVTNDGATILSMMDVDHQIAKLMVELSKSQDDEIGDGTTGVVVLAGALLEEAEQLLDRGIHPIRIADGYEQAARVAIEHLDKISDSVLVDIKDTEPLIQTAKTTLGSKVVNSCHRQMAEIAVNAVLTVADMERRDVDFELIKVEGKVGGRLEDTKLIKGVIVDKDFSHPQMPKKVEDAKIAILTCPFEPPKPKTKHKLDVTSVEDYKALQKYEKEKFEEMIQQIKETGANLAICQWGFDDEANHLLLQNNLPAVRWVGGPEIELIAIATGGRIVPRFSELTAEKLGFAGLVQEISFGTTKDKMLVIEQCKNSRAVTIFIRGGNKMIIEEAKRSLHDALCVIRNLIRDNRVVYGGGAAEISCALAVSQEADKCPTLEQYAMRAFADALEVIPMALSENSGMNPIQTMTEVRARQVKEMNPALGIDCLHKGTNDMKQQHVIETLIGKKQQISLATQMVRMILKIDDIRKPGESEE
Transmembrane emp24 domain-containing protein 10 (Homo sapiens), sequence (P49755 whole entry, the tested form may be a part): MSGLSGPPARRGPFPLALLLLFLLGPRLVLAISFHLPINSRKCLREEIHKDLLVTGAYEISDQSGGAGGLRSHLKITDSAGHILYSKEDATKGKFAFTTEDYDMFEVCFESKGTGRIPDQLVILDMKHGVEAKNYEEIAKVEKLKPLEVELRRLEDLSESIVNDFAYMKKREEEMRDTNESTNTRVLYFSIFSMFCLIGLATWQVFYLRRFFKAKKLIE
Ras GTPase-activating-like protein IQGAP1 (Homo sapiens), sequence (P46940 whole entry): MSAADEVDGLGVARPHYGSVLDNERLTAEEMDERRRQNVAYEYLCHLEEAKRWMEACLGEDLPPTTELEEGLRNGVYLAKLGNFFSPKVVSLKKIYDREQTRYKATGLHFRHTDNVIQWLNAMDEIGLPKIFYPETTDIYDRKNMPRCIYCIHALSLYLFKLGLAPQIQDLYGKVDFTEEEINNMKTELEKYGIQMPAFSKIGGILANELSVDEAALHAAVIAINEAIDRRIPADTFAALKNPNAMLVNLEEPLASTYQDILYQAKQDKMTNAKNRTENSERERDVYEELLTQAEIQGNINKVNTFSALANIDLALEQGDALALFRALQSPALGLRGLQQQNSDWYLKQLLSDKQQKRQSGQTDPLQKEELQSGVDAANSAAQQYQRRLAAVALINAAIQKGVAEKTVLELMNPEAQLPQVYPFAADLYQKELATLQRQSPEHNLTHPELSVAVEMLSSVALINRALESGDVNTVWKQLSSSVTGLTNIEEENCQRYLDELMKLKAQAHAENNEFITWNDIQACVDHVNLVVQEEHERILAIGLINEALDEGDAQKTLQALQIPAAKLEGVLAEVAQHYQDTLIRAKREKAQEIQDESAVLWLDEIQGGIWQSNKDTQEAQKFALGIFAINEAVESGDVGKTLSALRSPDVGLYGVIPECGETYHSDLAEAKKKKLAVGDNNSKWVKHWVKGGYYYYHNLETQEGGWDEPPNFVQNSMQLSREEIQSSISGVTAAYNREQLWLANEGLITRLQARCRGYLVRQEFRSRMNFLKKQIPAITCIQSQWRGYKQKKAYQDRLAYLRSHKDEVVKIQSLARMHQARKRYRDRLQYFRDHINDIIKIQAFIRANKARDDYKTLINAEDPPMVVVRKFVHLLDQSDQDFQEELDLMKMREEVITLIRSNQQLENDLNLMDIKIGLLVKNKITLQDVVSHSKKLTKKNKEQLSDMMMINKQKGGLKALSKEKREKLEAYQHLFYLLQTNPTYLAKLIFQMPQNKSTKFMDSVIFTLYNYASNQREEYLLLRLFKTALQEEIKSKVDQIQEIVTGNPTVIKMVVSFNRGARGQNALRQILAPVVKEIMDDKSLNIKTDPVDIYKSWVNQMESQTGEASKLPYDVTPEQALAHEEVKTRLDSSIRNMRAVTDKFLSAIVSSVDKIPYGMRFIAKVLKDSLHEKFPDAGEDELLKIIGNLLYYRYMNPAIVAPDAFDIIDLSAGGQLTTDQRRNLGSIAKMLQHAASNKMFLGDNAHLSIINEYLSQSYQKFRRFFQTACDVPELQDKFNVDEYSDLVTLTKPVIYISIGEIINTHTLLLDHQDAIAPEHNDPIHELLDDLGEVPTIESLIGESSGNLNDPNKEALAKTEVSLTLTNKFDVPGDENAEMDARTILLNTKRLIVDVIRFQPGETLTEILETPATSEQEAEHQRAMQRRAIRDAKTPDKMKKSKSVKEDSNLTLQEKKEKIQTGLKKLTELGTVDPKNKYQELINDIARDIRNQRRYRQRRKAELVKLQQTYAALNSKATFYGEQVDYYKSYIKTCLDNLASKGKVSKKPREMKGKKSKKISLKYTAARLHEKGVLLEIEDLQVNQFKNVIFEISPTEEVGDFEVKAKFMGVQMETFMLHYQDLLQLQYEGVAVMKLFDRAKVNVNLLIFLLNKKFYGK
COP9 signalosome complex subunit 8 (Homo sapiens), sequence (Q99627 whole entry, one chain of several): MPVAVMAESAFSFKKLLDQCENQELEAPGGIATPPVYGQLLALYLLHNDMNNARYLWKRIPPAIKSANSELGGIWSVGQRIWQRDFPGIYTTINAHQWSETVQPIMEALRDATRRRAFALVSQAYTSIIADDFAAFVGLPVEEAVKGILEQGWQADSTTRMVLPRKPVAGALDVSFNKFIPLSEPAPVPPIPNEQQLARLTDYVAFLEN
Cyclin-G-associated kinase (Homo sapiens), sequence (O14976 whole entry): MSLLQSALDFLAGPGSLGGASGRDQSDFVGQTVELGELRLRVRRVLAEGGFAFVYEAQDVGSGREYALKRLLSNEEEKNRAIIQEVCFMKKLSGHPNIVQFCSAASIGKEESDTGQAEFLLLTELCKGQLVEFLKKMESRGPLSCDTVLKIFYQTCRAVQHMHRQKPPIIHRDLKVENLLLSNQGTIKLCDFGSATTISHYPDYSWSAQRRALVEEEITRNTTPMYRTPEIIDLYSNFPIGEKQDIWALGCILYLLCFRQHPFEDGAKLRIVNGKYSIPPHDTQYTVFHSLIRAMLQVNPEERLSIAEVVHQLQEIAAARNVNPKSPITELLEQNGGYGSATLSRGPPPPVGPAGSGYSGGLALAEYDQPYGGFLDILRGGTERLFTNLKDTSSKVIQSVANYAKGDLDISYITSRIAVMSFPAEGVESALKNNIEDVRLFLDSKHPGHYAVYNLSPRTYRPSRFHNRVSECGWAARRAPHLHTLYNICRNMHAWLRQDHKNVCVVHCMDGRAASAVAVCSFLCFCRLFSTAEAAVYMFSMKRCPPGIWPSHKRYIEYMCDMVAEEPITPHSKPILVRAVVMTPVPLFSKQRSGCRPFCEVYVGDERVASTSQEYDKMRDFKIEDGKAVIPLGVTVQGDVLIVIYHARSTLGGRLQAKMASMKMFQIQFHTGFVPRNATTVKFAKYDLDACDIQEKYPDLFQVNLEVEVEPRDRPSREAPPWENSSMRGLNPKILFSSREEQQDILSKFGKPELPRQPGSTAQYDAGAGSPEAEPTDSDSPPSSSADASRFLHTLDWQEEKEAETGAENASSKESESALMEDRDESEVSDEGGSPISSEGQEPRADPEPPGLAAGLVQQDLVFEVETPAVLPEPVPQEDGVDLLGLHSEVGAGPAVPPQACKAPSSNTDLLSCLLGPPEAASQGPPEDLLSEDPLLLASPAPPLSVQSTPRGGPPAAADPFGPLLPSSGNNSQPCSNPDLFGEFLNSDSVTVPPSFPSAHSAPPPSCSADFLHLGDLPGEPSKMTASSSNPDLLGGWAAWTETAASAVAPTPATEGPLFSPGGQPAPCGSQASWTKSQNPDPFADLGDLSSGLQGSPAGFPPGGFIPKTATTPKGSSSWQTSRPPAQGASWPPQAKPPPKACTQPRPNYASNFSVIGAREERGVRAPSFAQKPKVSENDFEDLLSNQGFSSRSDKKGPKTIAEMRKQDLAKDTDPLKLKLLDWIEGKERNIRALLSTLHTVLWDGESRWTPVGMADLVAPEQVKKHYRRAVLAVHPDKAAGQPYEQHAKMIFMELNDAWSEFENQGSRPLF
Acyl-coenzyme A thioesterase 13 (Homo sapiens), sequence (Q9NPJ3 whole entry): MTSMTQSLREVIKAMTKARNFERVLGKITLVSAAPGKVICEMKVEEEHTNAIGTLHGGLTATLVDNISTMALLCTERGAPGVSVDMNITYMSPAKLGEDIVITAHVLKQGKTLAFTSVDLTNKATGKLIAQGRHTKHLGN
Translocon-associated protein subunit delta (Homo sapiens), sequence (P51571 whole entry): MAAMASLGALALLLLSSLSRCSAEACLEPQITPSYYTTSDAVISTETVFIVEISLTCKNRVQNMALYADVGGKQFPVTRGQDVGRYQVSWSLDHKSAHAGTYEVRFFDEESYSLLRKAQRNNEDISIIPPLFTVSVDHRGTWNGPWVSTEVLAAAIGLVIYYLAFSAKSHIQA
AH receptor-interacting protein (Homo sapiens), sequence (O00170 whole entry): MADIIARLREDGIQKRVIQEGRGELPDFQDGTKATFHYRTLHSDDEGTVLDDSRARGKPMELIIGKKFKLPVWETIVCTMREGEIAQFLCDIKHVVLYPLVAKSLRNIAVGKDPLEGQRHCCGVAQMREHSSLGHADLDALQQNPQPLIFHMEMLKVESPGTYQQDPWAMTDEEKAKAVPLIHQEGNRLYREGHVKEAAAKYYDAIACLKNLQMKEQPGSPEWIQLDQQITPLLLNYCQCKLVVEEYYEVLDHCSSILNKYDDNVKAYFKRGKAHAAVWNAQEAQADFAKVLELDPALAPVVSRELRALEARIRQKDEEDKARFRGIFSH
Pyrroline-5-carboxylate reductase 2 (Homo sapiens), sequence (Q96C36 whole entry, the tested form may be a part): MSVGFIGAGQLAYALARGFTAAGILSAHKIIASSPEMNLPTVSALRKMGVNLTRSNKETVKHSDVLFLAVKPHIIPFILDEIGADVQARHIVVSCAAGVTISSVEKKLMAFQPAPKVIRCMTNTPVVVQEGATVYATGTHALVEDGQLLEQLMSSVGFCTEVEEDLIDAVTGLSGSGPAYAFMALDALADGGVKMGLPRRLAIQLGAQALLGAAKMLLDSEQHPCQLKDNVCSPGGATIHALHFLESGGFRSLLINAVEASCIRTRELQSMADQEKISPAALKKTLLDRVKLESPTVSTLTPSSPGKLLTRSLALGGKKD

Consider `C=CC(=O)Nc1ccccc1Nc1nc(Nc2ccc(N3CCN(CCOCCOCCOCCNC(=O)CCCC[C@@H]4SC[C@@H]5NC(=O)N[C@@H]54)CC3)cc2)ncc1Cl`, for which the outcome in [1], in [2], in assay [3], in assay [4], in [5] and in assay [6] was Active. For the same compound, the result in [7], in [8], in assay [9], in assay [10], in assay [11] and in assay [12] was Active. The result (in the assay with NCI-H358; in [13]; in [14]) was Active.

`COc1cc(O)c2c(c1)/C=C/C[C@H](O)[C@H](O)C(=O)/C=C\C[C@H](C)OC2=O`: in assay [15], the Activity turned out to be 74%. In addition, the IC50 with BaF3 was 4 nM.
